Active and inactive are the calls of the source.
Assays:
Mus musculus [1] = assay: Antinociceptive activity in C57BL/6 mouse assessed as increase in latency time to tail flick at 1 to 3.2 mg/kg, ip measured at 30 min interval by warm water tail withdrawal assay; type: functional, organism-based
Method in brief: (§1)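 Adult male C57BL/6 mice, 20–30 g, 8–16 weeks. Saline ip, baseline read 30 min later. Then three increasing ip doses every 30 min, in water or 1:1:8 ethanol:Alkumuls:water, giving cumulative 1, 3.2 and 10 mg/kg. Tail tip (2–3 cm) put in 50 °C water 30 min after each injection; latency to withdraw or flick read, 20 s cutoff; n = 3.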

Mus musculus [2] = assay: Antinociceptive activity in C57BL/6 mouse assessed as time duration of action at 10 mg/kg, ip by warm water tail withdrawal assay; type: functional
Method in brief: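 Male C57BL/6 mice given a single 10 mg/kg ip dose. Tail-withdrawal latency in 50 °C water (2–3 cm tail tip, 20 s cutoff) read at varying times after dosing to follow duration of antinociception; n = 3.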

Mu-type opioid receptor [3] = target: T1, Mu-type opioid receptor (Rattus norvegicus, UniProt P33535); assay: Agonist activity at rat MOR transfected in rat C6 cell membranes after 1 hr by [35S]GTPgammaS assay; type: functional
Method in brief: (§2)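 Membranes (10–20 μg protein) from cells grown to confluence in DMEM/10% FBS, incubated 1 h at 25 °C in 50 mM Tris-HCl, 100 mM NaCl, 5 mM MgCl2, pH 7.4 with 0.1 nM [35S]GTPγS, 30 μM GDP and varying peptidomimetic concentrations. Filtered on GF/C, counted by scintillation. % stimulation relative to 10 μM DAMGO (MOR), DPDPE (DOR) or U69,593 (KOR).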

[4] = target: T2, Delta-type opioid receptor (Rattus norvegicus, UniProt P33533); assay: Displacement of [3H]diprenorphine from rat DOR transfected in rat C6 cell membranes after 1 hr by liquid scintillation counting
Method in brief: (§3)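 Membranes (20 μg protein/tube) in 50 mM Tris-HCl pH 7.4 with 0.2 nM [3H]diprenorphine and varying peptidomimetic concentrations, 1 h at room temperature to equilibrium. GF/C filtration, five buffer washes, scintillation counting. Nonspecific binding with 10 μM naloxone.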

[5] = target: T2, Delta-type opioid receptor; assay: Agonist activity at rat DOR transfected in rat C6 cell membranes after 1 hr by [35S]GTPgammaS assay; type: functional; method in brief: as §2
[6] = target: Mu-type opioid receptor (Rattus norvegicus) (UniProt P33535); assay: Agonist activity at rat MOR transfected in rat C6 cell membranes at 10 uM after 1 hr by [35S]GTPgammaS assay relative to DAMGO; type: functional; method in brief: as §2
Mu-type opioid receptor [7] = target: T1, Mu-type opioid receptor; assay: Displacement of [3H]diprenorphine from rat MOR transfected in rat C6 cell membranes after 1 hr by liquid scintillation counting; method in brief: as §3
[8] = target: T3, Kappa-type opioid receptor (Homo sapiens, UniProt P41145); assay: Displacement of [3H]diprenorphine from human KOR expressed in CHO cell membranes after 1 hr by liquid scintillation counting; method in brief: as §3
[9] = target: Delta-type opioid receptor (Rattus norvegicus) (UniProt P33533); assay: Agonist activity at rat DOR transfected in rat C6 cell membranes at 10 uM after 1 hr by [35S]GTPgammaS assay relative to DPDPE; type: functional; method in brief: as §2
[10] = target: T3, Kappa-type opioid receptor; assay: Agonist activity at human KOR expressed in CHO cell membranes at 10 uM after 1 hr by [35S]GTPgammaS assay relative to U69,593; type: functional; method in brief: as §2
Mus musculus [11] = assay: Antinociceptive activity in C57BL/6 mouse assessed as increase in latency time to tail flick at 1 to 10 mg/kg, ip measured at 30 min interval by warm water tail withdrawal assay; type: functional, organism-based; method in brief: as §1
[12] = target: T3, Kappa-type opioid receptor; assay: Agonist activity at human KOR expressed in CHO cell membranes after 1 hr by [35S]GTPgammaS assay; type: functional; method in brief: as §2

T3 sequence (P41145 whole entry): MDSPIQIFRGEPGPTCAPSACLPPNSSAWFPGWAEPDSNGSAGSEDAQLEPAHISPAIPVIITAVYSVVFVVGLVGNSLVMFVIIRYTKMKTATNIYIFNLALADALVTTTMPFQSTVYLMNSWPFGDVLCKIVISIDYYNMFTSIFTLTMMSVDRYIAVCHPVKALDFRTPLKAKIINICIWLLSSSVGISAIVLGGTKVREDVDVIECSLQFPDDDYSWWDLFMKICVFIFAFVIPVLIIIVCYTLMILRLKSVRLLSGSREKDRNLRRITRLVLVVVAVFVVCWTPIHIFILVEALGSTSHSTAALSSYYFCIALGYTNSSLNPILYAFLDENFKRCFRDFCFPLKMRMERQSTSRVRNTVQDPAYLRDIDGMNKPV
Delta-type opioid receptor (Rattus norvegicus), sequence (P33533 whole entry): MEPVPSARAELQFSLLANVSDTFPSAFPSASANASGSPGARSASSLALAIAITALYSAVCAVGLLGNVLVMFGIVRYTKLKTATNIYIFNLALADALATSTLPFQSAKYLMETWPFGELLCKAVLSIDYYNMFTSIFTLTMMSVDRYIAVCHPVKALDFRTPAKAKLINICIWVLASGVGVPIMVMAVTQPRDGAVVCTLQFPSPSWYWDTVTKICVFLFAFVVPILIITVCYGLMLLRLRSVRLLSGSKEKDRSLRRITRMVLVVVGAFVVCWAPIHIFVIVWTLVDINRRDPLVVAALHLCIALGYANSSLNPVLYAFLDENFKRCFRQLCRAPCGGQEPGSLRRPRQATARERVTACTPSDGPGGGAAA
T2 sequence (P33533 whole entry): as above
T1 sequence (P33535 whole entry): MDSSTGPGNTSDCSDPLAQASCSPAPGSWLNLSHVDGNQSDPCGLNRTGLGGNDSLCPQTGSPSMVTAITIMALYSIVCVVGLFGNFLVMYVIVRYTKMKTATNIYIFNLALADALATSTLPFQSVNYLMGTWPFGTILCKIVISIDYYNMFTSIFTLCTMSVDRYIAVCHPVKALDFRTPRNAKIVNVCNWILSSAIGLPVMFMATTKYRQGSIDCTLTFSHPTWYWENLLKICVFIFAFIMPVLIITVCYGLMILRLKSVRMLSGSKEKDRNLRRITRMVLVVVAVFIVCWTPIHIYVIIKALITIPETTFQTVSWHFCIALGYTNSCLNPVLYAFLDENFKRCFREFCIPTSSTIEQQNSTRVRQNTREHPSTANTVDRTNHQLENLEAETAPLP
Mu-type opioid receptor (Rattus norvegicus), sequence (P33535 whole entry): as above

| Structure (SMILES) | Activity (Mus musculus [1]) | Time (Mus musculus [2]) [h] | EC50 (Mu-type opioid receptor [3]) [nM] | Ki [4] [nM] | EC50 ([5]; read-out: EC50) [nM] | Emax [6] [%] | Ki (Mu-type opioid receptor [7]) [nM] | Ki [8] [nM] | Emax [9] | Emax [10] | Activity (Mus musculus [11]) | EC50 ([12]; cho) | EC50 ([5]; c6) | EC50 ([12]; read-out: EC50) [nM] |
| --- | --- | --- | --- | --- | --- | --- | --- | --- | --- | --- | --- | --- | --- | --- |
| Cc1cc(O)cc(C)c1C[C@H](N)C(=O)N[C@@H]1CCNc2ccc(Cc3ccccc3)cc21 | inactive | 1 |  |  |  |  |  |  |  |  |  |  |  |  |
| Cc1cc(O)cc(C)c1C[C@H](N)C(=O)N[C@@H]1CCN(C(=O)C2CCC2)c2ccc(Cc3ccccc3)cc21 |  |  | 2.1 | 0.15 | 5.1 | 94 | 0.23 | 56 | 58% | inactive | inactive | Not Active |  |  |
| CC(=O)N1CC[C@@H](NC(=O)[C@@H](N)Cc2c(C)cc(O)cc2C)c2cc(Cc3ccccc3)ccc21 |  |  |  |  |  |  |  |  |  |  | inactive |  |  |  |
| Cc1cc(O)cc(C)c1C[C@H](N)C(=O)N[C@@H]1CCN(C(=O)c2ccccc2)c2ccc(Cc3ccccc3)cc21 |  |  | 2.6 | 0.24 |  | 74 | 0.08 | 39 |  | 16% | inactive |  | Not Active | 430 |
| CCC(=O)N1CC[C@@H](NC(=O)[C@@H](N)Cc2c(C)cc(O)cc2C)c2cc(Cc3ccccc3)ccc21 |  |  | 3.9 | 1.1 | 32 | 96 | 0.12 | 40 | 58% | 32% |  |  |  | 880 |
| CCCC(=O)N1CC[C@@H](NC(=O)[C@@H](N)Cc2c(C)cc(O)cc2C)c2cc(Cc3ccc4ccccc4c3)ccc21 |  |  | 0.9 | 0.8 |  | 92 | 0.14 | 64 | inactive | inactive | inactive | Not Active | Not Active |  |
| COCC(=O)N1CC[C@@H](NC(=O)[C@@H](N)Cc2c(C)cc(O)cc2C)c2cc(Cc3ccccc3)ccc21 |  |  | 3 | 2.1 | 67 | 91 | 0.15 | 34 | 47% | 38% | inactive |  |  | > 1700 |
| Cc1cc(O)cc(C)c1C[C@H](N)C(=O)N[C@@H]1CCN(CC(=O)O)c2ccc(Cc3ccccc3)cc21 |  |  | 78 | 67 |  | 87 | 4.4 | 280 | inactive | inactive |  | Not Active | Not Active |  |
